In ChEMBL document CHEMBL4387708, “Enhancement of Benzothiazoles as Pteridine Reductase-1 Inhibitors for the Treatment of Trypanosomatidic Infections” (J Med Chem, 2019):
Calls of active or inactive are those of the source. The calls are words filed in the database; no cut-off is given here.

Key:
[1] = biological target: Voltage-gated inwardly rectifying potassium channel KCNH2 (Homo sapiens, UniProt Q12809); test: Displacement of Tracer Red from human ERG by fluorescence polarization assay
Pteridine reductase 1 = biological target: T1, Pteridine reductase 1 (Leishmania major, UniProt Q01782); test: Inhibition of Leishmania major pteridine reductase 1 using di-hydrobiopterine as substrate in presence of NADPH
T1 sequence (Q01782 whole entry): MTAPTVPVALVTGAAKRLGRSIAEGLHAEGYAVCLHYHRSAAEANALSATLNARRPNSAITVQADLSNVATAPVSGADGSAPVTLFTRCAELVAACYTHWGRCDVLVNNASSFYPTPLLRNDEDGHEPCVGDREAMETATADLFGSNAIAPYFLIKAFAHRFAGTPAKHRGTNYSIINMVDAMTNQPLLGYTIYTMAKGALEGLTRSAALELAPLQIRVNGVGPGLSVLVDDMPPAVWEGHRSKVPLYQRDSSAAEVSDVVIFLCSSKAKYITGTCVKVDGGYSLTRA
How it was run: (§1)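 Photometric PTR1 assay with NADPH and dihydrobiopterin substrate. H₄B formation is coupled non-enzymatically to cytochrome c reduction, read as signal increase at 550 nm.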

Trypanosoma brucei [2] = test: Inhibition of N-terminal His-tagged Trypanosoma brucei pteridine reductase 1 at 50 uM using di-hydrobiopterine as substrate measured at 1 min interval for 50 mins in presence of NADPH relative to control; how it was run: as §1
Cytochrome P450 1A2 = biological target: T2, Cytochrome P450 1A2 (Homo sapiens, UniProt P05177); test: Inhibition of human CYP1A2 expressed in baculovirus infected insect cells using beetle D-luciferin as substrate preincubated for 30 mins followed by NADPH addition and measured after 30 mins by CYP450-Glo assay
T2 sequence (P05177 whole entry): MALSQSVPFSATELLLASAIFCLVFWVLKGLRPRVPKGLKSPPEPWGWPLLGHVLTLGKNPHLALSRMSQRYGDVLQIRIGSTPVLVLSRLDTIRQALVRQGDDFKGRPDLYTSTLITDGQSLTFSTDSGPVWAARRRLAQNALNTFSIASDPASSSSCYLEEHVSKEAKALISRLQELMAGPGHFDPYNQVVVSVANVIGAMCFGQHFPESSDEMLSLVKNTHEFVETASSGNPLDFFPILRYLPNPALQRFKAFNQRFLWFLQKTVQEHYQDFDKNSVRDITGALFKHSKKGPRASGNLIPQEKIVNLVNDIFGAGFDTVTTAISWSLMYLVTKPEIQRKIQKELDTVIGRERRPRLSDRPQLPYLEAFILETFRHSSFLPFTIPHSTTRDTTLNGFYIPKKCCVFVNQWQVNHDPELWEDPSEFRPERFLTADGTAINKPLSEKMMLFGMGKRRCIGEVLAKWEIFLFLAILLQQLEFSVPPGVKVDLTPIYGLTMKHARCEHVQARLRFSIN

[3] = Cytotoxicity against human THP1 cells after 72 hrs by MTT assay; type: cell-based, THP-1; settings: read-out: NOAEL
Trypanosoma cruzi = test: Growth inhibition of trypomastigote form of Trypanosoma cruzi Y infected in human U2OS cells at 50 uM measured after 72 hrs by DRAQ5 DNA dye based confocal microscopic analysis relative to control; type: organism-based; settings: Trypanosoma cruzi, Y, U2OS, read-out: GI
[4] = Selectivity ratio of IC50 for Leishmania major pteridine reductase 1 to IC50 for N-terminal His-tagged Trypanosoma brucei pteridine reductase 1
[5] = Cytotoxicity against human U2OS cells assessed as reduction in cell number; type: cell-based
[6] = Mitochondrial toxicity in human 786-O cells measured after 6 hrs by MitoTracker Red chloromethyl-X-rosamine based assay; type: cell-based, 786-0
Cytochrome P450 2C19 = Cytochrome P450 2C19 (Homo sapiens, UniProt P33261); test: Inhibition of human CYP2C19 expressed in baculovirus infected insect cells using beetle D-luciferin as substrate preincubated for 30 mins followed by NADPH addition and measured after 30 mins by CYP450-Glo assay
Sequence of Cytochrome P450 2C19 (P33261 whole entry): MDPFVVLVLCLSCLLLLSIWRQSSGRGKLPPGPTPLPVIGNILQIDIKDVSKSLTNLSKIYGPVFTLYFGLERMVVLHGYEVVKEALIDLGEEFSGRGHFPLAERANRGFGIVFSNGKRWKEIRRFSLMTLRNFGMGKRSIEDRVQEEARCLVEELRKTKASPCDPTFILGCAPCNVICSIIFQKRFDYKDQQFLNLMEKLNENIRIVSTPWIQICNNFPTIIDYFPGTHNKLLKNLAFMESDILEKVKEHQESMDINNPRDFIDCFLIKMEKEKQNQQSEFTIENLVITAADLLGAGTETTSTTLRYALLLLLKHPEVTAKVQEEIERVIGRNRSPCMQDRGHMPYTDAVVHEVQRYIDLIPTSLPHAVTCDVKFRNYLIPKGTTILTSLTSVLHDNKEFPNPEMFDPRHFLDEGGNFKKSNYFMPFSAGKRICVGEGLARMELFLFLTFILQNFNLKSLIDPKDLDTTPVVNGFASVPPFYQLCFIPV

Cytochrome P450 2C9 = Cytochrome P450 2C9 (Homo sapiens, UniProt P11712); test: Inhibition of human CYP2C9 expressed in baculovirus infected insect cells using beetle D-luciferin as substrate preincubated for 30 mins followed by NADPH addition and measured after 30 mins by CYP450-Glo assay
Sequence of Cytochrome P450 2C9 (P11712 whole entry): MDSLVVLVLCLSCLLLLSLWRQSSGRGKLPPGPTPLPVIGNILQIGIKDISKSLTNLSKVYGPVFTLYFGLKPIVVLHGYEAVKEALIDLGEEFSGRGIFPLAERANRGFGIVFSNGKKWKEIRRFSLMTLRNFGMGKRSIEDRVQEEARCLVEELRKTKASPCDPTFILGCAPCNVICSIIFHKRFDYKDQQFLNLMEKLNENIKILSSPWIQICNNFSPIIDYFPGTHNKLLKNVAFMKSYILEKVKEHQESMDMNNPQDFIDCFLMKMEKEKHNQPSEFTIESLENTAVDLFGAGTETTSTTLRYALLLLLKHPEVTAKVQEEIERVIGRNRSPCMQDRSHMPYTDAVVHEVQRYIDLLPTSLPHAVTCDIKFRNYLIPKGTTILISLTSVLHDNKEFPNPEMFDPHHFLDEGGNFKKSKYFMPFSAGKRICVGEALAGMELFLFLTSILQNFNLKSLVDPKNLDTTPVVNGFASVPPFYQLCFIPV

[7] = Inhibition of N-terminal His-tagged Trypanosoma brucei pteridine reductase 1 using di-hydrobiopterine as substrate measured at 1 min interval for 50 mins in presence of NADPH; how it was run: as §1
Trypanosoma brucei [8] = test: Growth inhibition of Trypanosoma brucei bloodstream forms measured after 72 hrs by resazurin-based fluorescence assay; type: organism-based
How it was run: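 Mid-log bloodstream-form T. brucei were seeded at a final 5 x 10^3/mL in supplemented HMI-9 with serial compound dilutions. Cultures ran 72 h at 37 °C, 5% CO₂, then 4 h more after resazurin. Fluorescence was read at ex 540/em 620 nm, and EC₅₀ was fitted by non-linear regression.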

Cytochrome P450 2D6 = Cytochrome P450 2D6 (Homo sapiens, UniProt P10635); test: Inhibition of human CYP2D6 expressed in baculovirus infected insect cells using beetle D-luciferin as substrate preincubated for 30 mins followed by NADPH addition and measured after 30 mins by CYP450-Glo assay
Sequence of Cytochrome P450 2D6 (P10635 whole entry): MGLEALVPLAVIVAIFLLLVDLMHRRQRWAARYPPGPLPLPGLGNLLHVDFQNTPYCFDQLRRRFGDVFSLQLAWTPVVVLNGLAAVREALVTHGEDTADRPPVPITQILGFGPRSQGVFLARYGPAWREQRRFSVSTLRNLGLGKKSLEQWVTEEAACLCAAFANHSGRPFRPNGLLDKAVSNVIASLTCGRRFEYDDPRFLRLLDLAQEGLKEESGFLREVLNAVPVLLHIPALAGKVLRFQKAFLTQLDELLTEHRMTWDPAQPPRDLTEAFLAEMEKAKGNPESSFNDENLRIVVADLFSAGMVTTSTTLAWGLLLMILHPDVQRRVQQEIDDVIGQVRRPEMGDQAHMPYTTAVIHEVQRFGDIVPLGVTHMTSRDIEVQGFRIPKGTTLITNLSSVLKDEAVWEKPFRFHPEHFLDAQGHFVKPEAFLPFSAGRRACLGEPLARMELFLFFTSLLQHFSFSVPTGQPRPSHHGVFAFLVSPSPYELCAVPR

Trypanosoma brucei [9] = test: Growth inhibition of Trypanosoma brucei bloodstream forms at 10 uM measured after 72 hrs by resazurin-based fluorescence assay relative to control; type: organism-based; settings: Trypanosoma brucei, read-out: GI
Cytochrome P450 3A4 = Cytochrome P450 3A4 (Homo sapiens, UniProt P08684); test: Inhibition of human CYP3A4 expressed in baculovirus infected insect cells using beetle D-luciferin as substrate preincubated for 30 mins followed by NADPH addition and measured after 30 mins by CYP450-Glo assay
Sequence of Cytochrome P450 3A4 (P08684 whole entry): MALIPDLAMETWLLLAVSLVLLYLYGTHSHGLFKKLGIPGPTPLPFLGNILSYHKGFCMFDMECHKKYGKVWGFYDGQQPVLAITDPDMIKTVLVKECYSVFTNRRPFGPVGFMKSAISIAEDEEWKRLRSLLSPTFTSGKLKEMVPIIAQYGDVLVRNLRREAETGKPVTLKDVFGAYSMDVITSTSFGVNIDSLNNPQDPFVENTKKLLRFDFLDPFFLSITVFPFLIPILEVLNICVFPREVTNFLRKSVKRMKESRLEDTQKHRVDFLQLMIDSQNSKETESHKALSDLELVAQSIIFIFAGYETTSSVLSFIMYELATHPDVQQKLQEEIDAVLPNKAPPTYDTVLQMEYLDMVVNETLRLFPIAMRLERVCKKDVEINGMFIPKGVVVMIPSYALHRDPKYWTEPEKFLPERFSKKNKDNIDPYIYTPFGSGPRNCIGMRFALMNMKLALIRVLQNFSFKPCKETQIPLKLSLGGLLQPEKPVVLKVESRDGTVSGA

[10] = Cytotoxicity against human A549 cells after 48 hrs by Celltiter-glo assay; type: cell-based
Leishmania infantum = test: Growth inhibition of luciferase expressing Leishmania infantum axenic amastigotes infected in human THP1 cells at 10 uM measured after 72 hrs by steady-glo luminescence assay relative to control; type: organism-based; settings: for inhibition at 10 µM: Leishmania infantum, THP-1, 72 h, read-out: GI; for growth inhibition (GI): leishmania infantum, 72 h, 10 µM
[11] = biological target: T3, Pteridine reductase 1 (Leishmania major) (UniProt Q01782); test: Inhibition of Leishmania major pteridine reductase 1 at 50 uM using di-hydrobiopterine as substrate in presence of NADPH relative to control; how it was run: as §1
T3 sequence (whole entry): T1 sequence (Q01782 whole entry)

Trypanosoma brucei [12] = test: Inhibition of PTR1 in Trypanosoma brucei bloodstream forms assessed as potentiation of methotrexate-induced parasitic cell growth inhibition at 10 uM measured after 72 hrs by resazurin-based fluorescence assay (reference value: 19 +/- 6%)
How it was run: (§2)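 Bloodstream-form T. brucei resazurin assay: 72 h at 37 °C, 5% CO₂, then fluorescence at ex 540/em 620 nm. Benzothiazole was tested at 10 μM alone and with 4 μM methotrexate. The index is the combination's activity divided by the sum of the activities of 10 μM benzothiazole and 4 μM methotrexate given separately.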

Trypanosoma brucei [13] = test: Inhibition of PTR1 in Trypanosoma brucei bloodstream forms assessed as potentiation of methotrexate-induced parasitic cell growth inhibition by measuring potentiation index at 10 uM measured after 72 hrs by resazurin-based fluorescence assay relative to control (methotrexate); type: functional; how it was run: as §2

Sequence of Voltage-gated inwardly rectifying potassium channel KCNH2 (Q12809 whole entry): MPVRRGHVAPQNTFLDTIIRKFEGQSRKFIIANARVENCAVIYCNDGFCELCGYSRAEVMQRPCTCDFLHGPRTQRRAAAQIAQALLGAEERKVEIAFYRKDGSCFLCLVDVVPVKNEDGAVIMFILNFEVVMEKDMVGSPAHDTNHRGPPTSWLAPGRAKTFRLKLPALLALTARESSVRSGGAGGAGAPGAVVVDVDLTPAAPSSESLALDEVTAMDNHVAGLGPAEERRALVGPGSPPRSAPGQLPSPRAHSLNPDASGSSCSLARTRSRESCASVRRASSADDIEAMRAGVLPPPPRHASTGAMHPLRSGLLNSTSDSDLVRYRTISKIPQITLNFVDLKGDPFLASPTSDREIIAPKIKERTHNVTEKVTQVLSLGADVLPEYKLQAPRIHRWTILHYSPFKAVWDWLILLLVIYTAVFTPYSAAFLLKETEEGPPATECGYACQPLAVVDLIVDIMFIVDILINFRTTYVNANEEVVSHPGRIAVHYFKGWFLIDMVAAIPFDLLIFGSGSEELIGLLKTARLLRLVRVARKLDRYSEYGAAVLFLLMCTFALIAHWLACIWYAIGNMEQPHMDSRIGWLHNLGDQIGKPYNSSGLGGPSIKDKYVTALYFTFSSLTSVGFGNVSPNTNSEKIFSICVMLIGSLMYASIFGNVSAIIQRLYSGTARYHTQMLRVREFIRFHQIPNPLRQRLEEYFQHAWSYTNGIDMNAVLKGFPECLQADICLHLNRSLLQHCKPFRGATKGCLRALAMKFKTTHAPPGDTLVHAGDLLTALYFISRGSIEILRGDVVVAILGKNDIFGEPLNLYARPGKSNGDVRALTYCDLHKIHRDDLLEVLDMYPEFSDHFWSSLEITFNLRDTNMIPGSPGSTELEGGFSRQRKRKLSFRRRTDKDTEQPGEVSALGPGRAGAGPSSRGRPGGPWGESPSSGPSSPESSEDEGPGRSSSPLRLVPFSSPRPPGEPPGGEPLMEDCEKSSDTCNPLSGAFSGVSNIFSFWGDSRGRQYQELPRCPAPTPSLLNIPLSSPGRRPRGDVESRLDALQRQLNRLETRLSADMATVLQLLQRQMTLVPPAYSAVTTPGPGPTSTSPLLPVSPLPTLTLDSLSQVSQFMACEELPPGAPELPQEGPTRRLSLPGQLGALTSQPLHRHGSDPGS

Row | SMILES | inhibition (Trypanosoma brucei [2]) [%] | IC50 (Cytochrome P450 1A2) [µM] | Ratio IC50 [4] | IC50 (Cytochrome P450 2C19) [µM] | IC50 (Cytochrome P450 2C9) [µM] | IC50 [7] [µM] | IC50 (Cytochrome P450 2D6) [µM] | IC50 (Cytochrome P450 3A4) [µM] | inhibition [11] | IC50 (Pteridine reductase 1; read-out: IC50) [µM] | growth inhibition (GI) (Trypanosoma brucei [12]) [%] | IC50 [1] [µM] | MNTC at 72 h [3] [µM] | inhibition at 50 µM (Trypanosoma cruzi) [%] | GI50 [5] [µM] | IC50 at 6 h [6] [µM] | inhibition at 10 µM (Trypanosoma brucei [9]) [%] | GI50 at 48 h [10] [µM] | Ratio (Trypanosoma brucei [13]) | growth inhibition (GI) (Leishmania infantum) | also measured
1 | COc1ccc(CN(Cc2ccc(Cl)c(Cl)c2)C(=O)c2ccc3nc(N)sc3c2)cc1OC | > 60 | > 25 | 2 to 100 | < 10 | < 10 | 15.9 | < 10 | < 10 | inactive | – | – | > 25 | 10 to 25 | 47.9 | > 25 | 10 to 25 | > 60 | > 25 | – | – | IC50 (Pteridine reductase 1): Not Active; EC50 (Trypanosoma brucei [8]): 9.7 µM; inhibition at 10 µM (Leishmania infantum): 9%
2 | Nc1nc2ccc(SCc3ccc(Cl)c(Cl)c3)cc2s1 | > 60 | 10 to 25 | 2 to 100 | < 10 | > 25 | 0.9 | < 10 | < 10 | > 60% | 10 | 65 | > 25 | > 25 | 21.4 | > 25 | > 25 | 41 to 46 | 10 to 25 | 1.1 | Non-Toxic | –
3 | N#Cc1ccc(COc2ccc3nc(N)sc3c2)cc1 | > 60 | > 25 | 2 to 100 | < 10 | > 25 | 0.67 | > 25 | 10 to 25 | > 60% | 86.5 | 80 | > 25 | 10 to 25 | 15.4 | > 25 | > 25 | 21 to 27 | 10 to 25 | 2 | Non-Toxic | –
4 | Nc1nc2c(O)cc(C(=O)NCc3ccc(Cl)c(Cl)c3)cc2s1 | 11.8 | > 25 | 2 to 100 | > 25 | > 25 | – | > 25 | > 25 | 8.7% | – | – | > 25 | > 25 | 42 | > 25 | > 25 | > 60 | > 25 | – | – | EC50 (Trypanosoma brucei [8]): 5.9 µM; inhibition at 10 µM (Leishmania infantum): 24%

The next lines start with results.

Row | inhibition (Trypanosoma brucei [2]) [%] | IC50 (Cytochrome P450 1A2) [µM] | Ratio IC50 [4] | IC50 (Cytochrome P450 2C19) [µM] | IC50 (Cytochrome P450 2C9) [µM] | IC50 [7] [µM] | IC50 (Cytochrome P450 2D6) [µM] | IC50 (Cytochrome P450 3A4) [µM] | inhibition [11] | IC50 (Pteridine reductase 1; read-out: IC50) [µM] | growth inhibition (GI) (Trypanosoma brucei [12]) [%] | SMILES | IC50 [1] [µM] | MNTC at 72 h [3] [µM] | inhibition at 50 µM (Trypanosoma cruzi) [%] | GI50 [5] [µM] | IC50 at 6 h [6] [µM] | inhibition at 10 µM (Trypanosoma brucei [9]) [%] | GI50 at 48 h [10] [µM] | Ratio (Trypanosoma brucei [13]) | growth inhibition (GI) (Leishmania infantum) | also measured
5 | > 60 | > 25 | 2 to 100 | > 25 | > 25 | 0.5 | > 25 | > 25 | > 60% | 1.9 | 33 | Nc1nc2ccc(SC(F)(F)F)cc2s1 | 10 to 25 | 10 to 25 | 37.4 | > 25 | > 25 | 11 | < 10 | 1.1 | Non-Toxic | –
6 | > 60 | < 10 | 2 to 100 | < 10 | > 25 | 3.4 | 10 to 25 | < 10 | inactive | – | 89 | Nc1nc2ccc(OCc3ccc(Cl)c(Cl)c3)cc2s1 | > 25 | > 25 | 7.24 | > 25 | > 25 | 42 to 55 | > 25 | 1.2 | Non-Toxic | IC50 (Pteridine reductase 1): Not Active
7 | > 60 | > 25 | 2 to 100 | < 10 | < 10 | 0.5 | < 10 | < 10 | > 60% | 30 | 80 | Nc1nc2ccc(SCc3ccc(C(=O)NCc4ccccc4)cc3)cc2s1 | > 25 | 10 to 25 | 19.2 | > 25 | > 25 | 26 to 33 | < 10 | 1.6 | Non-Toxic | –
8 | > 60 | > 25 | 2 to 100 | < 10 | > 25 | 0.93 | < 10 | < 10 | > 60% | 15.1 | 93 | COC(=O)C1CCN(C(=O)c2ccc(CSc3ccc4nc(N)sc4c3)cc2)CC1 | > 25 | > 25 | 16.3 | > 25 | > 25 | 42 to 53 | > 25 | 1.3 | Non-Toxic | –
9 | > 60 | 10 to 25 | 2 to 100 | < 10 | < 10 | 0.92 | < 10 | < 10 | > 60% | 47.6 | 69 | COC(=O)c1ccc(CSc2ccc3nc(N)sc3c2)cc1 | > 25 | 10 to 25 | 23 | > 25 | > 25 | 7 to 17 | > 25 | 2.7 | Non-Toxic | –
